Sampled rows, rich in hits. Any-hit rate of the full collection: about 1.2%.
CRFBP-R2 agonist = agonists of human CRF-binding protein/CRF-R2 receptor complex. HEK293 CRF-R2/CRF-BP, calcium dye fluorescence (FLIPR); percent of saturating CRF peptide response. activation, % at 13.2 µM. 350,000 tested, 0.46% active;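 active = activation of at least 50%, plus an integration ratio under a set limit after plate pattern correction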;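 also: plate controls were neutral control wells without compound for no effect and CRF at EC100 for full effect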
TRPN1 ag = zebrafish TRPN1 (NompC) channel agonism. HEK293 zebrafish TRPN1-YFP, Fluo-8 calcium fluorescence; 100% = response to 87 µM carbachol. AID 1424. 220,000 tested, 0.18% active. activation, % at 3 µM;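 active = activation above its plate's cutoff, the mean activation of test wells on that plate plus 3 SD, cut at about 19% in these data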;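 also: 0% = DMSO alone and 100% = 87 µM carbachol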
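Material – zebrafish TRPN1-YFP in HEK293 cells · Doses – 3 µM single point · Schedule – dye 1 h 37 °C plus 30 min RT · Signal – Fluo-8 calcium fluorescence, excitation 470-495 nm, emission 515-575 nm · Read-out – % activation versus carbachol response · Control set – carbachol high, DMSO low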
CRFBP-R2 block = blocks CRF-induced signaling of the CRF-BP/CRF-R2 complex | 350,000 tested, 0.59% active | inhibition, % at 11.8 µM | HEK293 CRF-R2/CRF-BP, CRF-induced calcium fluorescence;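 active = inhibition of the ligand-induced calcium signal above about 50% at the single tested concentration, limit read from the data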
TRPML3 agonist = agonists of human TRPML3 channel | Q8TDD5 | HEK293 TRPML3-YFP, Fluo-8 calcium fluorescence; 100% = the carbachol control signal | activation, % at 3 µM | 220,000 tested, 0.29% active;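 active = activation above its plate's cutoff, the mean activation of the plate's test wells plus 3 SD, cut at about 12% in these data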;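 also: 0% = DMSO only wells and 100% = carbachol wells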
Target sequence (Q8TDD5 whole entry, looked up): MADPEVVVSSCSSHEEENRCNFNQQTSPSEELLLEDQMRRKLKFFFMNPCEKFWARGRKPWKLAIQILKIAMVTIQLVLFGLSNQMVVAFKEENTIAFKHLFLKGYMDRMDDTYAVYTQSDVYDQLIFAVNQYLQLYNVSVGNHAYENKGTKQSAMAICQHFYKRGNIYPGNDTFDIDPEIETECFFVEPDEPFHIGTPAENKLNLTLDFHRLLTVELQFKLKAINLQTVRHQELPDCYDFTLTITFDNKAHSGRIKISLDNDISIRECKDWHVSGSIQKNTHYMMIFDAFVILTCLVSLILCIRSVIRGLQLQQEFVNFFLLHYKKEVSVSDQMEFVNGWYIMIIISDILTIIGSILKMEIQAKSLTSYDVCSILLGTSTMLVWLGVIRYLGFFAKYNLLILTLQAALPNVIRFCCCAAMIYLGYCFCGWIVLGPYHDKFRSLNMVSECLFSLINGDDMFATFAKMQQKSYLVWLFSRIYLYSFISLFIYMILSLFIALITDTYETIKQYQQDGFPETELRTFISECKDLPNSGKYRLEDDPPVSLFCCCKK
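system = HEK293 cells stably carrying human TRPML3-YFP | doses = one concentration, 3 µM nominal, 0.3% DMSO | timing = dye loading 1 h 37 °C then 30 min ambient, 125 s read | detection = Fluo-8 calcium dye fluorescence, ex 470-495, em 515-575 nm | benchmarks = high control carbachol 87 µM, low control DMSO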
Numbers without * were called inactive; nt = no result shown; + = active, no number.

SMILES | CRFBP-R2 agonist | TRPN1 ag | CRFBP-R2 block | TRPML3 agonist
CCn1c(CC(=O)Nc2ccccc2C)nnc1SCC(=O)NC1CCCC1 | -1 | nt | 4 | nt
FC(F)(F)c1cc(NC2CCCCC2)ccn1 | 3 | nt | 1 | nt
Cc1ccc(CSCC(=O)Nc2cc(S(=O)(=O)N3CCOCC3)ccc2OC(C)C)cc1 | 0 | nt | 64* | nt
Cc1ccc(CNc2nc3c([nH]2)c(=O)n(C)c(=O)n3C)cc1 | -3 | -1 | 2 | 0
COc1cccc(/C=N/Nc2nc(-c3cccnc3)nc3ccccc23)c1 | 1 | 1 | 0 | 0
COc1ccc(C(=O)COC(=O)c2cccnc2SC)cc1 | 0 | 0 | 78* | 0
Cc1ccc(NC(=O)CSc2nnc(Cn3cnc4ccccc43)o2)c(C)c1 | -3 | -1 | 59* | 0
CO/N=C/C(C#N)c1ncc(C(F)(F)F)cc1Cl (stereo not given) | 49 | 2 | 77* | 0
O=C(c1cc2nc(-c3ccccc3)cc(-c3ccccc3)n2n1)N1CCN(C(=O)c2ccco2)CC1 | 0 | 1 | 55* | 0
COc1ccc(OC)c(/C=c2\sc3nc(-c4cccs4)nn3c2=O)c1 | 175* | 1 | -217 | 0
CCC(C)N1C(=O)/C(=C/c2c(NCCCOC(C)C)nc3c(C)cccn3c2=O)SC1=S (stereo not given) | 59* | 2 | -122 | 2
CCOC(=O)/C(C#N)=C/C=C1/C=CC=CN1C | 0 | 0 | 4 | 1
Cc1ccsc1CN(C(=O)c1ccccc1)C1CCS(=O)(=O)C1 (stereo not given) | -1 | nt | -7 | nt
CCn1nc(C)c(NC(=O)/C=C/c2ccc(OC)c(COc3ccc(Cl)cc3Br)c2)c1C | 1 | -1 | 4 | 1
O=c1[nH]c2ccccc2nc1/C=C/c1ccccc1 | 0 | -1 | -2 | 1
CCc1cc(C(=O)OCC(=O)N2CCC(c3ccccc3)=N2)sc1C | 3 | nt | -25 | nt
Cc1nn(-c2cccc(Cl)c2)c2nc(C(F)(F)F)[nH]c(=O)c12 | 26 | 2 | 86* | 0
COc1ccc(C2=NNC(c3ccco3)=Nc3ccc(F)cc32)cc1 | -2 | 1 | 54* | 0
Cn1c(=O)n(C)c2cc(S(=O)(=O)Nc3cc(Cl)ccc3O)ccc21 | 1 | 3 | 103* | 1
Cc1ccnc(SCC(=O)N2CCN(c3ccccc3)CC2)n1 | 0 | 1 | -6 | 0
CCOC(=O)Cc1csc(NC(=S)NC(=O)c2cccc([N+](=O)[O-])c2)n1 | 6 | 0 | 12 | 0
CCOC(=O)c1ccc(NC(=S)N2CCC(O)CC2)cc1 | -3 | 3 | 16 | 1
CC(C)Cc1ccc(C(C)C(=O)Nc2ccc(O)cc2)cc1 (stereo not given) | 78* | 45* | -16 | 22*
CC(=O)N1c2ccc(S(=O)(=O)N(C)CC(=O)N3CCCC3)cc2CC1C (stereo not given) | 0 | nt | -5 | nt
COCCCNc1nc2ccccc2nc1NS(=O)(=O)c1ccc(C)cc1C | -1 | 1 | -3 | 0
SMILES | CRFBP-R2 agonist | TRPN1 ag | CRFBP-R2 block | TRPML3 agonist
O=C(NC(=S)Nc1ccccc1N1CCOCC1)c1ccccc1F | -3 | nt | 3 | nt
O=C(Cn1nc(C(=O)O)c2ccccc2c1=O)Nc1ccc(Br)cc1 | 0 | nt | -22 | nt
CSCSC1=C(C#N)C(c2ccccc2Cl)C(C(C)=O)=C(C)N1 (stereo not given) | 2 | -1 | 55* | 0
CC(C)Cc1csc(NC(=O)c2ccc(F)cc2)c1C(=O)O | 3 | 3 | 69* | 2
Cc1ccccc1/C=C/C(=O)N1CCOCC1 | -1 | 1 | 6 | 0
CCOc1ccc(-c2c(C(=O)N/N=C/c3ccco3)nnn2-c2nonc2N)cc1 | -2 | nt | -51 | nt
Cc1ccc(-c2nnc(Nc3ccc(CC(N)=O)cc3)c3ccccc23)cc1 | 1 | -1 | -2 | -1
CCOC(=O)C1=NNC(=O)C1 | 2 | nt | 2 | nt
O=c1cc(-c2ccccc2)ss1 | -2 | nt | 90* | nt
Cc1ccc(C(=O)NC(=S)NNC(=O)c2cccc([N+](=O)[O-])c2)cc1 | 79* | nt | 21 | nt
O=C(O)c1cccc(-c2ccc(/C=c3/sc4nc5ccccc5n4c3=O)o2)c1 | 69* | 4 | -55 | 2
CC(C)(C)c1ccc(C(=O)N/N=C2\C3CN4CCN(C3)CC2(c2ccccc2)C4)cc1 | 0 | 0 | -13 | 1
CCOC(=O)c1cc(S(=O)(=O)Nc2ccc(F)cc2F)cn1C | 0 | nt | 72* | nt
O=C(COc1ccc([N+](=O)[O-])cc1)NNC(=O)Nc1ccc([N+](=O)[O-])cc1 | 10 | nt | 1 | nt
COc1cc(OC)cc(C(=O)NC(=S)NNC(=O)Cc2cccs2)c1 | 24 | -2 | 12 | 0
CSC1=NSC2=NC(=O)/C(=C/c3coc4ccccc4c3=O)C(=N)N12 | 313* | 36* | -320 | 10
CC(=O)c1cc(NC(=O)c2ccc(C)cc2)c(=O)oc1/C=C/N(C)C | 123* | 3 | -83 | 1
O=C(c1ccccc1)c1ccccc1N1C(=O)C=CC1=O | 0 | 2 | 5 | 3
O=C1c2cccc3c(N4CCCCC4)ccc(c23)C(=O)N1c1ccccc1O | 259* | 36* | -241 | 18*
Cc1ccc2c(c1)N(S(=O)(=O)c1ccc(F)cc1)C(C(C)(C)C)CO2 (stereo not given) | 0 | -1 | 11 | 0
COc1cc(CN2CCCCCC2)cc(Br)c1O | 0 | nt | -8 | nt
Cc1ccccc1OCCC(=O)Nc1cc(S(=O)(=O)N2CCCCC2)ccc1N1CCN(C)CC1 | 68* | nt | -37 | nt
COc1ccc2nc(-c3ccccc3)cc(C(=O)OCC(=O)NC3CC3)c2c1 | -1 | nt | -11 | nt
COCCn1nnnc1C(c1ccccc1)N1CCN(c2ccccc2)CC1 (stereo not given) | -2 | -1 | 52* | 1
CCOC(=O)C1CCCN(c2ncnc3c2cnn3-c2ccc(OC)cc2)C1 (stereo not given) | -2 | 0 | -18 | 1
SMILES | CRFBP-R2 agonist | TRPN1 ag | CRFBP-R2 block | TRPML3 agonist
CC(=O)N1c2ccc(S(=O)(=O)N(C)CC(=O)NC3CCCC3)cc2CC1C (stereo not given) | 2 | nt | 63* | nt
COc1ccc(C(=O)/C(C#N)=N/Nc2ccccc2[N+](=O)[O-])cc1 | 23 | 5 | 61* | 3
COc1cccc(NC(=O)CSc2ccc3nnc(-c4cccnc4)n3n2)c1 | 0 | nt | -2 | nt
CCOc1ccc(/C=C2/SC(=O)NC2=S)cc1 | 2 | 34* | 15 | 14*
N#CC(C#N)=C1C=C2C=C(N3CCCCC3)CCC2CC1 (stereo not given) | 187* | + | -154 | 380*
CCOc1ccccc1/C=C(/NC(=O)c1ccccc1)C(=O)NC(C)c1ccccc1 (stereo not given) | -1 | -1 | 113* | 0
NC(=O)c1ccccc1NS(=O)(=O)c1ccc2c(c1)OCCO2 | -2 | 0 | -5 | 1
